Results on 97 compounds are retold here after ChEMBL document CHEMBL4513216, “Probing the Open Global Health Chemical Diversity Library for Multistage-Active Starting Points for Next-Generation Antimalarials” (ACS Infect Dis, 2020).

A short description of the data set: Toxicity liver stage against HepG2, at 10uM. The data set is classed as cell-based. More on the design: test concentration 10 uM, cell line HepG2-A16-CD81EGFP. As to conditions: human, HepG2-A16-CD81EGFP cells; read-out: INHIBITION
The essentials:
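Uninfected HepG2-A16-CD81EGFP cells, 3 × 10^3 per well, 1536-well, plated on prespotted compound at 10 μM final, parasite-free screening media added to match infected plates; puromycin 10 μM positive, DMSO 0.5% negative; run in parallel with 48 h PbLuc assay at 37 °C, 5% CO2; viability by CellTiter-Glo luminescence, normalized to controls.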
Consider `CCN(CC)S(=O)(=O)c1ccc(CCC(=O)NCc2cc(C)on2)cc1`, for which the cytotoxicity at 10 µM is -3.09%.

With `Cc1cc(C(=O)N2CCOC[C@H](Oc3cnccn3)C2)c(C(F)(F)F)o1`, the cytotoxicity at 10 µM is -1.13%.

In the case of `O=C(NCCCc1ccco1)c1cnc(N2CCOCC2)nc1`, the cytotoxicity at 10 µM stood at 11%.

`COCCn1ccc2ccc(C(=O)O)cc21`: the cytotoxicity at 10 µM was -9.13%.

In the case of `O=C(C1CC(=O)N(c2n[nH]c3cc(Br)ccc23)C1)N1CCCC1` (configuration not stated), the cytotoxicity at 10 µM was -11.2%.

As for `O=C(NCCC(O)c1cccs1)c1ccc(Br)o1` (configuration not stated), the cytotoxicity at 10 µM was -15.2%.

In the case of `Cn1nnc2c(N3CC(C(=O)NCCC4=CCCCC4)C3)ncnc21`, the cytotoxicity at 10 µM is 8.41%.

For the compound `O=C1CCC2(CCCN(C(=O)Cc3cccs3)C2)N1` (configuration not stated), the cytotoxicity at 10 µM worked out at 3.76%.

`CN(C)C(=O)CN1CCC2(CCN(C(=O)N(C)C)CC2)C1=O`: the cytotoxicity at 10 µM was determined as 0.611%.

With `CN(Cc1cccnc1)C1CC2(CCN(C(=O)c3cscn3)CC2)C1`, the cytotoxicity at 10 µM came to 1.02%.

Turning to `Cn1c(C(=O)NC2CCCC2)nc2c1CCN(Cc1ccccc1)C2`, the cytotoxicity at 10 µM was found to be 10.3%.

`O=c1cc(CN2CCCC2)nc2n1CCCN(Cc1ccoc1)C2`: the cytotoxicity at 10 µM is -123%.

With `CC(NC(=O)OC(C)(C)C)c1nnc(S(=O)(=O)Cc2ccc(Cl)cc2)o1` (configuration not stated), the cytotoxicity at 10 µM is -8.92%.

For `CCOc1c(Cl)cc(Cl)cc1CNCCCn1ccnc1`, the cytotoxicity at 10 µM was -1.32%.

Take `Cc1c(C(=O)O)nnn1Cc1cccc(C(F)(F)F)c1`: the cytotoxicity at 10 µM is -2.93%.

Regarding `Cc1ccc(Sc2ccc(N3CCCC(C(=O)O)C3)nn2)cc1` (configuration not stated), the cytotoxicity at 10 µM is -8.71%.

Consider `CC(C)Sc1nnc(CCNC(=O)OC(C)(C)C)o1`, for which the cytotoxicity at 10 µM amounted to 14.3%.

For `CC(=O)NCCN1CCC(c2cccs2)CC1`, the cytotoxicity at 10 µM is -22.6%.

Take `CCNC(=O)c1nnn(Cc2ccccc2)c1OC`: the cytotoxicity at 10 µM is 4.62%.

On to `COc1ccc(C(C)N(C)Cc2c(C(C)(C)C)[nH]c3ncccc23)cc1` (configuration not stated), for which the cytotoxicity at 10 µM was -0.0612%.

For the compound `CC(=O)NC1Cc2ccc(S(=O)(=O)NCCNc3ccccn3)cc2C1` (configuration not stated), the cytotoxicity at 10 µM came to 0.126%.

As to `CC(C)c1ccc(CN[C@@H]2COC[C@H]2c2ccc(F)cc2)cc1`, the cytotoxicity at 10 µM was -7.52%.

As for `CN(C)c1ccc(CC2CCN(c3cnccn3)CC2)nn1`, the cytotoxicity at 10 µM came to 2.29%.

On to `CC(C)OC(=O)[C@@H]1CCN(C(=O)c2ccccn2)[C@@H]1c1ccc(F)cc1`, for which the cytotoxicity at 10 µM came out at 4.81%.

On to `Cc1n[nH]c(C)c1CCC(=O)N[C@@H]1CCC[C@@H](Oc2ccccc2)[C@@H]1O`, for which the cytotoxicity at 10 µM was found to be 3.01%.

Regarding `CN1CCN(C(=O)C2CCN(c3cccnn3)C2)CC1` (configuration not stated), the cytotoxicity at 10 µM was -32.4%.

On to `CC(C)N(Cc1ccccc1)C(=O)c1cc(C2CCCN2C)ccn1` (configuration not stated), for which the cytotoxicity at 10 µM is -18.7%.

On to `Cc1nnc2n1CCN(C(=O)c1ccc(Cn3cccc3)cc1)C2`, for which the cytotoxicity at 10 µM is -2.4%.

`CCOc1ccccc1CCNC(=O)NCC(O)c1ccsc1` (configuration not stated): the cytotoxicity at 10 µM is -2.23%.

As for `COCCCNC(=O)Nc1c(C)cccc1C(C)C`, the cytotoxicity at 10 µM came to 2.66%.

Turning to `CNS(=O)(=O)CC(=O)NCc1cc2c(s1)CCC(C)(C)C2`, the cytotoxicity at 10 µM is 3.15%.

In the case of `CC(C)CN(C(=O)Nc1cccnc1)C1CC1`, the cytotoxicity at 10 µM is -11.3%.

`CCN(CCNC(=O)Nc1nnc(C)s1)C(=O)OC(C)(C)C`: the cytotoxicity at 10 µM was -9.41%.

As to `O=C1CCCN1CCN1CCCCC1Cn1cncn1` (configuration not stated), the cytotoxicity at 10 µM is -0.225%.

`O=C(O)c1csc(S(=O)(=O)N2CCN(Cc3ccc(Cl)cc3)CC2)c1`: the cytotoxicity at 10 µM was 4%.

For `Cc1cc(C(=O)NC(C)CC(=O)c2cccs2)n(C)n1` (configuration not stated), the cytotoxicity at 10 µM is -0.0944%.

`COc1ncccc1CNCc1c(C(C)C)nn(C)c1N(C)C`: the cytotoxicity at 10 µM is -5.91%.

`COc1ccc(C(C)NC(=O)Nc2nnc(C)s2)c(OC)c1` (configuration not stated): the cytotoxicity at 10 µM is 9.12%.

For the compound `COC(=O)N1CCC(NC(=O)Cn2cc(C)c3ccccc32)CC1`, the cytotoxicity at 10 µM is -2.37%.

With `CN(Cc1ccc(Cl)s1)C(=O)COc1cccc(C(N)=O)c1`, the cytotoxicity at 10 µM is -2.83%.

In the case of `Cc1noc(CN(CCc2cccs2)Cc2cccc(C#N)c2)n1`, the cytotoxicity at 10 µM came to 2.27%.

For the compound `COCCOCC(=O)Nc1cc(C)ccc1F`, the cytotoxicity at 10 µM stood at 3.91%.

`CC(C)c1ccc(C(=O)N2CCOCC2CC(=O)c2ccco2)cn1` (configuration not stated): the cytotoxicity at 10 µM is 6.93%.

On to `CC(C)NC(=O)c1nnn(-c2cccc(F)c2)c1C1CC1`, for which the cytotoxicity at 10 µM was -0.0198%.

Take `Cc1cc(C)c(C(=O)N2CCOC(c3cccs3)C2)c(=O)[nH]1` (configuration not stated): the cytotoxicity at 10 µM was -1.29%.

Take `Cn1c(SCC(O)COCc2ccc(Cl)cc2)nnc1C1CC1` (configuration not stated): the cytotoxicity at 10 µM was found to be 14%.

As to `Cc1ccc(N2CCCC(NC(=O)CCc3ccccn3)C2=O)cc1` (configuration not stated), the cytotoxicity at 10 µM was -2.16%.

Regarding `O=C(NCCc1cccs1)N1CCCC1CCCO` (configuration not stated), the cytotoxicity at 10 µM is 5.82%.

For the compound `CS(=O)(=O)CCCSc1n[nH]c(-c2ccc3c(c2)CCC3)n1`, the cytotoxicity at 10 µM was -0.0422%.

`O=c1[nH]nc2n1CCN(S(=O)(=O)c1ccccc1Cl)C2`: the cytotoxicity at 10 µM was found to be 3.61%.

Regarding `O=C(CC(F)(F)F)NCC(O)c1ccc2ccccc2c1` (configuration not stated), the cytotoxicity at 10 µM was -4.06%.

`O=C(NCCNc1cnccn1)NCC1CCS(=O)(=O)C1` (configuration not stated): the cytotoxicity at 10 µM is -1.68%.

As for `COc1ccc(C(=O)CCc2nc(C3CC3)no2)cc1F`, the cytotoxicity at 10 µM was -2.89%.

Consider `CC(=O)N1CCCN(C(C)c2ccc(Br)cc2)CC1` (configuration not stated), for which the cytotoxicity at 10 µM is 7.89%.

Consider `CN1CC(C(=O)NCc2ccc(Br)cc2F)CC1=O` (configuration not stated), for which the cytotoxicity at 10 µM was 9.01%.

`Cc1ccn(-c2ccc(NCc3ccccc3F)nn2)n1`: the cytotoxicity at 10 µM came out at 3.66%.

Regarding `Cc1cnc(CNc2c(F)cccc2-n2cccn2)o1`, the cytotoxicity at 10 µM came to 15.6%.

Take `c1cnc(N2CCOCC3(CCN(c4cnccn4)CC3)C2)nc1`: the cytotoxicity at 10 µM was -103%.

In the case of `COCC(=O)N1CCN(CC2CC2)c2ncccc2C1`, the cytotoxicity at 10 µM was -100%.

Consider `COc1ccccc1OC1CCN(c2nc(N)nc3[nH]cnc23)CC1`, for which the cytotoxicity at 10 µM came to 2.94%.

Take `Cc1cc(N(C)Cc2ncc[nH]2)nc(-c2cccnc2)n1`: the cytotoxicity at 10 µM worked out at 4.37%.

In the case of `O=C(c1ccccc1)C1CCN(C(=O)CC2COCCN2)CC1` (configuration not stated), the cytotoxicity at 10 µM is -163%.

For the compound `Cc1cc(C)n(CC2(CNC(=O)C(c3ccc(F)cc3)N(C)C)CC2)n1` (configuration not stated), the cytotoxicity at 10 µM was 0.438%.

Turning to `O=c1n(CC2CCCCO2)nc(CC2CCNCC2)n1-c1ccccc1` (configuration not stated), the cytotoxicity at 10 µM is -6.66%.

`COc1cccc(F)c1-c1nc2c([nH]1)c(C1CC1)nn2C`: the cytotoxicity at 10 µM is 0.271%.

Turning to `COc1ccc(-n2nc(C(C)C)nc2Cn2cncn2)cc1`, the cytotoxicity at 10 µM worked out at 4.22%.

On to `CCOc1cccc(C(=O)N2CCCn3nc(CCC(=O)O)cc3C2)c1`, for which the cytotoxicity at 10 µM was -3.43%.

Consider `CN1CCN(C(=O)c2ccc3c(c2)nc(N2CCOCC2)n3C)CC1=O`, for which the cytotoxicity at 10 µM was found to be 1.22%.

`CC(=O)N[C@@H]1CN(Cc2nccn2C)C[C@H]1c1ccc(C)cc1`: the cytotoxicity at 10 µM came to 14.1%.

For the compound `CC(C)c1noc(-c2ccc(NCc3noc(C(C)C)n3)nc2)n1`, the cytotoxicity at 10 µM is -6.49%.

Take `CCc1ccc(CNC(=O)CCc2nnc(-c3ccc(C)s3)o2)nc1`: the cytotoxicity at 10 µM is -3.65%.

On to `COc1cccc(CN(C)Cc2nc3cc(C)ccc3[nH]2)c1O`, for which the cytotoxicity at 10 µM turned out to be 2.74%.

For `NC(=O)COc1ccc(C(=O)N2CCCC(n3ccnc3)C2)cc1` (configuration not stated), the cytotoxicity at 10 µM was -13%.

Turning to `COc1cccc2cc(CNCc3ccnc(N4CCCCC4)c3)oc12`, the cytotoxicity at 10 µM was -0.381%.

Regarding `COc1cccc(OCC(=O)NS(=O)(=O)c2cccnc2)c1`, the cytotoxicity at 10 µM is -12.1%.

For the compound `Cn1ncc2c(=O)[nH]c(CN3CCCC3c3ccsc3)nc21` (configuration not stated), the cytotoxicity at 10 µM was -18%.

As for `Cc1nc(C)n(C2CCCN(C(=O)c3sccc3C)C2)n1` (configuration not stated), the cytotoxicity at 10 µM is -8.93%.

For `CCc1noc(CN2CCC(c3ccnn3CCO)CC2)n1`, the cytotoxicity at 10 µM was -11%.

For the compound `CCc1nc(CN2CCCN(C(=O)CC(F)(F)F)CC2)cs1`, the cytotoxicity at 10 µM was -18.9%.

As for `Cc1csc(N2CCCN(C(=O)c3c(C)noc3C)CC2)n1`, the cytotoxicity at 10 µM was -10.6%.

For the compound `CC(C(=O)N1CCOCC1)n1cncn1` (configuration not stated), the cytotoxicity at 10 µM was -1.45%.

As to `Cc1nccc(C(=O)NC(COCC(C)C)c2ccco2)n1` (configuration not stated), the cytotoxicity at 10 µM is -10.7%.

For the compound `Cc1csc(C2CCCCN2C(=O)c2cc(Cl)c[nH]2)n1` (configuration not stated), the cytotoxicity at 10 µM was -6.73%.

As for `CCc1nnc(CNC2CCc3nc(C(C)C)nn3C2)o1` (configuration not stated), the cytotoxicity at 10 µM was -20.6%.

Regarding `Cc1cnn(CCC(=O)N2CCCC(c3ccn[nH]3)C2)c1` (configuration not stated), the cytotoxicity at 10 µM was -8.25%.

For `Cc1ccc(CCC(=O)N2CCCC(n3cncn3)C2)c(C)c1` (configuration not stated), the cytotoxicity at 10 µM was 1.8%.

Take `Cc1noc(C(C)C)c1C(=O)NCCCOC(C)C`: the cytotoxicity at 10 µM was -9.83%.

As to `Cc1ccc(CN2CCCC3(CCC(=O)N3)CC2)s1` (configuration not stated), the cytotoxicity at 10 µM was -5.84%.

For `O=C(C[C@@H]1COC[C@H]2CN(C(=O)c3cccnc3)C[C@@H]12)N1CCCC1`, the cytotoxicity at 10 µM was -118%.

For `CN(C)CCO[C@H]1CN(C(=O)c2cccs2)[C@@H]2COC[C@H]12`, the cytotoxicity at 10 µM was -3.83%.

As to `O=C(c1cnccn1)N1CCCC2(CCN(Cc3cccnc3)C2)C1` (configuration not stated), the cytotoxicity at 10 µM is -129%.

As for `COc1ccc(CN2C[C@H]3CN(c4cncnc4)C(=O)[C@H]3C2)cc1`, the cytotoxicity at 10 µM turned out to be 4.74%.

In the case of `CCN1CC[C@@]2(C(=O)N3CCOCC3)CCN(C(=O)NC)CC[C@@H]12`, the cytotoxicity at 10 µM was -12.7%.

Take `Cc1cccc(CN2C(=O)CC[C@H]3[C@@H]2CCN3CC(=O)N(C)C)n1`: the cytotoxicity at 10 µM was -71.7%.

Take `Cc1nc(Cn2c3c(ccc2=O)CCN(CC2CCC2)CC3)cs1`: the cytotoxicity at 10 µM was determined as 5.1%.

Consider `CCn1cc2c(n1)CN(S(=O)(=O)c1cn(C)cn1)CC2COC` (configuration not stated), for which the cytotoxicity at 10 µM came out at 5.41%.

For `CCCS(=O)(=O)N1C[C@@H]2C[C@H](C(=O)N3CCOCC3)[C@H](C1)O2`, the cytotoxicity at 10 µM is -1.95%.
